How the values were obtained:
[1] = target: Phosphatidylinositol 4,5-bisphosphate 3-kinase catalytic subunit alpha isoform (Bos taurus, UniProt P32871); test: Inhibition of GST-tagged bovine p110-alpha expressed in SF9/Baculovirus system by SPA
[2] = tested on: A-375; test: Inhibition of serum-induced proliferation of human A375 cells; format: functional, cell-based
Outline: (§1)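 Cells were grown in DMEM with 10% FBS and penicillin/streptomycin and seeded at 1 × 10⁴ per well onto pre-spotted compound. After 46 h, Alamar blue was added. Fluorescence (ex 544/em 590 nm) was read 2 h later.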

[3] = target: Phosphatidylinositol 4,5-bisphosphate 3-kinase catalytic subunit gamma isoform (Homo sapiens, UniProt P48736); test: Inhibition of His-tagged human p110gamma expressed in SF9/Baculovirus system by SPA
Chain of Phosphatidylinositol 4,5-bisphosphate 3-kinase catalytic subunit gamma isoform (P48736 whole entry, the tested form may be a part, canonical isoform): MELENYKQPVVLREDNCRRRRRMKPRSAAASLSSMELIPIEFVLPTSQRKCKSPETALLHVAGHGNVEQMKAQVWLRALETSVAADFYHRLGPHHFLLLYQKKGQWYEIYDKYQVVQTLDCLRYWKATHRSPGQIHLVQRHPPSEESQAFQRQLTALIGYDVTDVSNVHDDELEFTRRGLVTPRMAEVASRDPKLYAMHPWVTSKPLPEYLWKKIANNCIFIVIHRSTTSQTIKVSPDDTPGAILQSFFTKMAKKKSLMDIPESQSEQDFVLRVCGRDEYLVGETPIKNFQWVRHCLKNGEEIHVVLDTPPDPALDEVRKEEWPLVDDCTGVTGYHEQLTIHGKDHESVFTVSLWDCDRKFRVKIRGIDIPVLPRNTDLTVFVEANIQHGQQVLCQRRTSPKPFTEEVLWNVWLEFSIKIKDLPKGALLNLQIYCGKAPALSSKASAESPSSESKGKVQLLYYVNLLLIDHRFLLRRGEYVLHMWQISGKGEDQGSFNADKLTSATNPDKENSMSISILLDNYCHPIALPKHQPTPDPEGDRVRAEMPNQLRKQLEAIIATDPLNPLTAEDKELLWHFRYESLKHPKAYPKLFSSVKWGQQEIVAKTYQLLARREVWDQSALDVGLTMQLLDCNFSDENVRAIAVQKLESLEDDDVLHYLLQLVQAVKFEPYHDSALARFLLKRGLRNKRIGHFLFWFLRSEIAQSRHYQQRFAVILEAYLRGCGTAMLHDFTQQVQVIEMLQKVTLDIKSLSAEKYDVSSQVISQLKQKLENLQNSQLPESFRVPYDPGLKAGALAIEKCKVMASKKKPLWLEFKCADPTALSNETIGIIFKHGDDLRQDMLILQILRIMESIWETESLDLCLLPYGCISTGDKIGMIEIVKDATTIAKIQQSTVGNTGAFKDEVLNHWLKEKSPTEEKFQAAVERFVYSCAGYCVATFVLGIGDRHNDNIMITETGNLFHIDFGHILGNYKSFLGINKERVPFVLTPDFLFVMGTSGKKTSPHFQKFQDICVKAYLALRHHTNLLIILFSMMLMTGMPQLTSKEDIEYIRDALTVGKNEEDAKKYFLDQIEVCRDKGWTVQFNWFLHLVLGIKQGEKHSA

[4] = target: Phosphatidylinositol 4-phosphate 3-kinase C2 domain-containing subunit beta (Homo sapiens, UniProt O00750); test: Inhibition of glu-tagged PI3K C2-beta expressed in SF9/Baculovirus system by SPA
Chain of Phosphatidylinositol 4-phosphate 3-kinase C2 domain-containing subunit beta (O00750 whole entry, the tested form may be a part): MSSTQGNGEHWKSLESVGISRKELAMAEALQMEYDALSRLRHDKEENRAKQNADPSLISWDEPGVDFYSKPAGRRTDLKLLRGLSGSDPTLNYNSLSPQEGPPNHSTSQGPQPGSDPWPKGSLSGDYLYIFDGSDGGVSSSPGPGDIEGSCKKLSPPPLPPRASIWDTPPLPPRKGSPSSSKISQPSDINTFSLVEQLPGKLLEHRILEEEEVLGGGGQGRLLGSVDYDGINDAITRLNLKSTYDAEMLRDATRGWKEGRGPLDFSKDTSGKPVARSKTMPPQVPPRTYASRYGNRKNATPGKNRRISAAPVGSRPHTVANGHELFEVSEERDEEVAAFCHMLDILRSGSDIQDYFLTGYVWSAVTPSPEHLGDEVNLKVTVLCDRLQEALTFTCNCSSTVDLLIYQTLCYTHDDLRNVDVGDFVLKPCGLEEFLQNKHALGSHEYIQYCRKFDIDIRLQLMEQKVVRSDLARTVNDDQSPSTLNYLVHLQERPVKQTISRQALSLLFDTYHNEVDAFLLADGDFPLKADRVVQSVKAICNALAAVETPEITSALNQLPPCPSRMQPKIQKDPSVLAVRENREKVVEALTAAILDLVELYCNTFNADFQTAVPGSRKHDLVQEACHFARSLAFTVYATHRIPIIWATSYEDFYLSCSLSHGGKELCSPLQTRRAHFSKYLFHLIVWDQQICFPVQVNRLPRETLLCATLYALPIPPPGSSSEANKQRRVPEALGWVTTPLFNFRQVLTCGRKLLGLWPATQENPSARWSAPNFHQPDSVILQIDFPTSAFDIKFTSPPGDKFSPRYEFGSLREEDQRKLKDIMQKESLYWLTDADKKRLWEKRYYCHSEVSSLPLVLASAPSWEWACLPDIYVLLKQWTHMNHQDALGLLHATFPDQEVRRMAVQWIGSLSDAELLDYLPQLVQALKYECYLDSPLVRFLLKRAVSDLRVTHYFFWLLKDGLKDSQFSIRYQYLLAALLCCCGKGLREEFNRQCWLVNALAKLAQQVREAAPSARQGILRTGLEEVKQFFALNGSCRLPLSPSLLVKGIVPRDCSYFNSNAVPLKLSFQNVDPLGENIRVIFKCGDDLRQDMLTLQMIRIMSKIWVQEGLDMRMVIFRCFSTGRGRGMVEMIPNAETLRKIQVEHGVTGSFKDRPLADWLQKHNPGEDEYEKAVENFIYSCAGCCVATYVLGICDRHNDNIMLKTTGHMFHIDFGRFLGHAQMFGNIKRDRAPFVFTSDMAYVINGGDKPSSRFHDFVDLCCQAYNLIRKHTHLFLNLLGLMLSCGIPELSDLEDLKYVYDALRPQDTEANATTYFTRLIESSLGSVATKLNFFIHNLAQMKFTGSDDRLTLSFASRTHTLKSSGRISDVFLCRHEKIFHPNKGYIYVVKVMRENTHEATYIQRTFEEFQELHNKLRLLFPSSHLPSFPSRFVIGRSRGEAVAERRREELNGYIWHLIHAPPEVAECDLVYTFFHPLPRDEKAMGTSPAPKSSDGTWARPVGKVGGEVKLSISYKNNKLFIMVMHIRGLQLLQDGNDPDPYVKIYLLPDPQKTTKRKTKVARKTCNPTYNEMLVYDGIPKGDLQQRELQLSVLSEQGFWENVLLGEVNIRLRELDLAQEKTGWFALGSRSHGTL

[5] = tested on: HeLa; test: Inhibition of serum-induced proliferation of human HeLa cells; format: functional, cell-based; outline: as §1
[6] = tested on: A549; test: Inhibition of serum-induced proliferation of human A549 cells; format: functional, cell-based; outline: as §1
[7] = tested on: MCF7; test: Inhibition of serum-induced proliferation of human MCF7 cells; format: functional, cell-based
[8] = tested on: MCF7; test: Inhibition of serum-induced proliferation of human adriamycin-resistant MCF7 cells; format: functional, cell-based
[9] = tested on: HeLa; test: Suppression of tumor growth in human HeLa cell xenografted BALB/c nude mouse at 50 mg/kg/day, ip after 2 weeks; format: functional; conditions: route intraperitoneal
Outline: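 Female Balb/c-nu/nu mice, five per group, received 5 × 10⁶ HeLa cells subcutaneously in the hind quarters. Once tumors reached about 100 mm³, the compound was given i.p. at 50 mg/kg daily for 2 weeks. Tumor growth was compared with vehicle, and body weight was monitored.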

Chain of Phosphatidylinositol 4,5-bisphosphate 3-kinase catalytic subunit alpha isoform (P32871 whole entry, canonical isoform): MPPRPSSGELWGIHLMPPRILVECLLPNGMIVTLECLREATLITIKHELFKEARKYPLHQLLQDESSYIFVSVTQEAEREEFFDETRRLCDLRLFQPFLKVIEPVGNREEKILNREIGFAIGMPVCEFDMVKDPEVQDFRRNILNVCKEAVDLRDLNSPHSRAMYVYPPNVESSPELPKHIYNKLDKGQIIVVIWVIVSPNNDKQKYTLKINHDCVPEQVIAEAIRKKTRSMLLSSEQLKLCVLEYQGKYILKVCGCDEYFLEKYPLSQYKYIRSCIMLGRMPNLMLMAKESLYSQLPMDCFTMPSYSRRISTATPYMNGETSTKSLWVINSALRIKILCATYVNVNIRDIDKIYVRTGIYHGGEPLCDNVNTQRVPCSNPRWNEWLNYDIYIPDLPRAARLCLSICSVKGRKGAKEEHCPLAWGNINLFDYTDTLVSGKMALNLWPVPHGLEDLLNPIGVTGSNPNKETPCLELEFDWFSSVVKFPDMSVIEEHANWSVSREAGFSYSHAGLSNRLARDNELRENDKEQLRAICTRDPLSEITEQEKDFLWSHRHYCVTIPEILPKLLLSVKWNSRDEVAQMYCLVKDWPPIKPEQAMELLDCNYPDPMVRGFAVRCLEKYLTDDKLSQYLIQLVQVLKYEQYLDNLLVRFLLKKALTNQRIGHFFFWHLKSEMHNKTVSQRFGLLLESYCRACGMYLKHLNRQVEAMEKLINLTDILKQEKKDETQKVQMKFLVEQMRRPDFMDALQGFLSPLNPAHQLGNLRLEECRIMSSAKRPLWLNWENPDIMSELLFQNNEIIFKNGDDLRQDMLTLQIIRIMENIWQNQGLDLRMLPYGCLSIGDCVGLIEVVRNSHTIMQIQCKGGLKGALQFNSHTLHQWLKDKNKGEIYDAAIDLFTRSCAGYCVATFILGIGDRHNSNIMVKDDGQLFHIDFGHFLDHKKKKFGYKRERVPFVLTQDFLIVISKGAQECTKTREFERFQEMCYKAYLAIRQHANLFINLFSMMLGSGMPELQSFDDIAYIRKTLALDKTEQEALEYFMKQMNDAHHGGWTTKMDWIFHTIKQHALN

Structure (SMILES)	IC50 [1] [nM]	IC50 [2] [nM]	other results
C/C(=N\NS(=O)(=O)c1cc([N+](=O)[O-])ccc1C)c1c(C)nc2ccc(Br)cn12	400	–	–
CCOC(=O)c1ccc2ncc(/C=N/N(C)S(=O)(=O)c3cc([N+](=O)[O-])ccc3C)n2c1	340	9350	–
C/C(=N\N(C)S(=O)(=O)c1cc([N+](=O)[O-])ccc1C)c1cnc2ccc(Br)cn12	81	20000	–
Cc1ccc([N+](=O)[O-])cc1S(=O)(=O)N/N=C/c1cnc2ccc(Br)cn12	21	9000	–
C/C(=N\N(C)S(=O)(=O)c1cc([N+](=O)[O-])ccc1C)c1c(C)nc2ccc(Br)cn12	170	–	–
Cc1nc2ccccn2c1-c1ccn(S(=O)(=O)c2ccc(F)cc2)n1	–	23000	–
C/C(=N\NS(=O)(=O)c1cc([N+](=O)[O-])ccc1C)c1cnc2ccc(Br)cn12	17	12000	–

Continued by falling IC50 [2], values first:

IC50 [1] [nM]	IC50 [2] [nM]	Structure (SMILES)	other results
780	8960	Cc1ccc([N+](=O)[O-])cc1S(=O)(=O)N(C)/N=C/c1cnc2ccc(C(N)=O)cn12	–
–	8400	O=c1cc(N2CCOCC2)oc2c(-c3ccccc3)cccc12 [LY-294002]	–
–	730	Cc1ccc([N+](=O)[O-])cc1S(=O)(=O)n1ccc(-c2c(C)nc3ccc(Br)cn23)n1	–
5.3	180	Cc1ccc([N+](=O)[O-])cc1S(=O)(=O)N(C)/N=C/c1cnc2ccc(F)cn12	–
6	120	Cc1ccc2ncc(/C=N/N(C)S(=O)(=O)c3cc([N+](=O)[O-])ccc3C)n2c1	–
14	90	Cc1ccc([N+](=O)[O-])cc1S(=O)(=O)N(C)/N=C/c1cnc2ccc(C(F)(F)F)cn12	–
–	58	Cc1ccc([N+](=O)[O-])cc1S(=O)(=O)N(C)/N=C/c1cnc2ccc(Br)cn12.Cl	IC50 [3]: 40 nM; IC50 [4]: 100 nM; IC50 [5]: 51 nM; IC50 [6]: 69 nM; IC50 [7]: 19 nM; IC50 [8]: 39 nM; Activity [9]: 62%
0.77	56	Cc1ccc([N+](=O)[O-])cc1S(=O)(=O)N(C)/N=C/c1cnc2ccc(Cl)cn12	–
0.26	33	Cc1ccc([N+](=O)[O-])cc1S(=O)(=O)N(C)/N=C/c1cnc2ccc(C#N)cn12	–
